Experimental data as given in ChEMBL document CHEMBL4513216, “Probing the Open Global Health Chemical Diversity Library for Multistage-Active Starting Points for Next-Generation Antimalarials” (ACS Infect Dis, 2020).

Assay: Toxicity liver stage against HepG2, at 10uM
Format: cell-based
Design: test concentration 10 uM, cell line HepG2-A16-CD81EGFP
Details: human, HepG2-A16-CD81EGFP cells; read-out: INHIBITION
How it was run: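 Uninfected HepG2-A16-CD81EGFP cells, 3 × 10^3 per well, 1536-well, plated on prespotted compound at 10 μM final, parasite-free screening media added to match infected plates; puromycin 10 μM positive, DMSO 0.5% negative; run in parallel with 48 h PbLuc assay at 37 °C, 5% CO2; viability by CellTiter-Glo luminescence, normalized to controls.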

SMILES	cytotoxicity at 10 µM [%]
Cc1cc(C(=O)NCC(c2ccccc2Cl)N2CCOCC2)on1 (stereo not drawn)	2.62
FC(F)(F)c1ccc(-n2ccnc2-c2cc3n(n2)CCNC3)cn1	-4.65
O=C(Cc1csc(-c2ncccn2)n1)N1CCN2CCCCC2C1 (stereo not drawn)	7.94
CCc1ccc(OCC(O)CN2CCC(O)CC2)cc1 (stereo not drawn)	3.99
O=c1ccc2c(n1Cc1cccnc1)CCN(CC1CCOC1)CC2 (stereo not drawn)	8.13
C[C@@H]1CN(C(=O)c2nc3ccc(Cl)cn3c2-c2ncc[nH]2)C[C@H](C)O1	-6.01
CC(C)(C)c1ccc(-n2ncc3c2CCCC3N)cc1 (stereo not drawn)	-0.711
CCc1nnc(CN(CC)C(=O)CCc2scnc2C)o1	7.22
CCCN1CCCn2c(nc(CNC(=O)N3CCCC3)cc2=O)C1	12.1
COCCN1C[C@H]2CCN(C(C)=O)CC[C@H]2S1(=O)=O	15.4
CS(=O)(=O)CCn1ccc(NC(=O)Cc2ccccc2Cl)n1	13.6
CC(=O)NCC(=O)N1CCC(c2cncc(Oc3cccnc3)n2)CC1	-19.5
OCCNc1cc(N2CCC(n3cc(C4CCCC4)nn3)CC2)ncn1	-9.72
CC(C)CC(=O)N1CCC2(CC1)OC(C(N)=O)Cn1ccnc12 (stereo not drawn)	-105
O=C(NC1CCN(c2ccc(-c3ccccc3F)nn2)C1)c1cc[nH]n1 (stereo not drawn)	3.17
CC(C)C(=O)Nc1cccc(CNC(=O)CSCc2ccccn2)c1	9.65
Cn1nc(-c2ccccc2NC(=O)c2cncc(Br)c2)ccc1=O	0.461
O=C(c1ncoc1-c1ccco1)N(Cc1ccco1)CC1CCCO1 (stereo not drawn)	-2.05
CC[C@@H]1N(Cc2nccs2)CCC[C@]12CCC(=O)N2C	0.287
C[C@@H]1CN(S(=O)(=O)N2CCCC2)CC[C@@]1(O)C1CCOCC1	4.49
O=C1N(Cc2ccccn2)C[C@H]2CN(C3CCC3)CCN12	-4.81
O=C(NC1CCCC1)[C@@H]1CN(Cc2nccs2)C[C@H]2OCC[C@H]21	4.91

SMILES	cytotoxicity at 10 µM [%]
CCOC(C)c1nccn1CCC(=O)Nc1cc(C)on1 (stereo not drawn)	10.1
Cn1ccc(C(=O)N2CCN(CC(O)C(C)(C)C)CC2)cc1=O (stereo not drawn)	2.76
CC(C)n1cnnc1CCNCc1cn(CCC(N)=O)c2ccccc12	-3.81
CCc1ccc(N2CCC(NS(=O)(=O)N(CC)CC)CC2)cc1	0.243
NCCn1cc(C(=O)NCc2ccccc2-n2cccn2)nn1	-2.34
O=C(O)CSc1nnc(-c2cn[nH]c2)n1-c1ccccc1C(F)(F)F	1.2
COCC1CN(C(=O)N2CCCC2)Cc2cnn(CC3CCCC3)c21 (stereo not drawn)	9.23
CCc1nnc(CN2CCC(C3CCCCCN3C(=O)C3CC3)CC2)o1 (stereo not drawn)	-49.7
CCNC(=O)C1CCN(c2cc(-c3ccccc3)nc3ccnn23)C1 (stereo not drawn)	-16.9
CCc1c(C)nc2n(c1=O)CC(C(=O)Nc1nccs1)CS2 (stereo not drawn)	1.83
COCCOc1ccc(CNC2CCc3ncnn3C2)cc1OC (stereo not drawn)	-7.2
CN(C(=O)c1cccc(C(=O)NCC(F)(F)F)c1)c1ccccc1	-14.8
CC(=O)NCCc1ccc(S(=O)(=O)N(C)C(C)C(C)(C)C)s1 (stereo not drawn)	-3.58
O=C(Nc1cc[nH]n1)c1ccc(COCC(F)(F)F)cc1	-7.46
CCOCC(O)CN1CCN(C(=O)c2ccc(C)nc2)CC1 (stereo not drawn)	0.661
CC(C)Nc1ncccc1C(=O)NCc1cnc(N(C)C)n1C	-10.1
Cn1nc(C2CN(C(=O)c3cscn3)C2)c2nccnc21	2.21
CN(C)C(=O)NC1COC2(CCN(C(=O)Nc3ccccc3)CC2)C1 (stereo not drawn)	0.179
CN1CCC2(CC1)C(=O)N(c1cccnc1)c1ccc(F)cc12	3.65
CC(C)c1nnc(NC(=O)NC2CCOc3ccccc32)s1 (stereo not drawn)	18.1
Cc1nc(CN2CCc3nc(N4CCCC4)nc(NC(C)C)c3C2)cs1	2.72
CSc1ccc(CN2CCn3nc(CNC(C)=O)cc3C2)cc1	17.4

SMILES	cytotoxicity at 10 µM [%]
O=C(CC1CC1)N1CCO[C@H]2[C@H](OCCCn3cccn3)CC[C@@H]21	6.23
Cc1cc(C[C@@H]2COC[C@H]2NCc2ccc(C(F)(F)F)cc2)on1	-18.7
O=C(CCc1nc(Cl)n[nH]1)N1C[C@H](CO)C[C@H](CN2CCCC2)C1	0.77
O=C1NCCO[C@H]2CN(C(=O)c3cccs3)CC[C@@H]12	-107
COc1ccnc(N2CCN(C(=O)CN3CCOCC3)CC2)n1	-0.819
CC(C)c1nnc2n1CCN(Cc1csc(CC(=O)N(C)C)n1)C2	-15.9
Cc1cc(C)n(CC(C)NCCn2nc(C)c(Cl)c2C)n1 (stereo not drawn)	-5.44
CC(NC(=O)N1CCCN(C)CC1)c1ccc(S(N)(=O)=O)cc1 (stereo not drawn)	-11.7
COCCN(Cc1ccc(F)cc1Cl)C(=O)c1c(C)noc1C	-1.82
CC1CCN(C(=O)C2(Cc3cc(C4CCOC4)no3)CCNCC2)CC1 (stereo not drawn)	-3.04
Cc1ccc(OCCN(C)S(=O)(=O)c2cnn(C)c2)cc1	0.821
Cc1c(C(=O)NCC2CCN(C)C2)n(C)c2c(C)cccc12 (stereo not drawn)	10.1
CCc1nnc2n1CCN(C(=O)c1cc3cc(F)ccc3[nH]1)C2	-9.52
Cc1cc(N2CCCC2c2cncc(N(C)C)n2)ncn1 (stereo not drawn)	-15.2
O=C(CN1CCCCC1Cn1cncn1)NCCOc1ccccc1 (stereo not drawn)	-3.54
CCCOc1cccc(NS(=O)(=O)c2cc(C(=O)O)cs2)c1	1.09
O=C(NC(c1ccc(Cl)cc1)C(F)(F)F)c1nc(=O)[nH][nH]1 (stereo not drawn)	11.5
Cc1nc(CN(C)C2CCN(Cc3nc(C4CC4)no3)C2)no1 (stereo not drawn)	-5.29
CCOc1cccc(CNC(=O)NC2CC=CC2)c1OC(F)F	-49.1
CSCCC(=O)N1C[C@@H](C)[C@](O)(C(C)C)C1	0.68
N#Cc1ccccc1OCCN1CCn2c(nnc2C2CC2)C1	2.94
O=C1CC[C@H]2[C@H](CCN2C(=O)N2CCCC2)N1Cc1ccncc1	-2.04

SMILES	cytotoxicity at 10 µM [%]
CNC(=O)C(C)NC(=O)c1ccc(Oc2cccnc2)cc1 (stereo not drawn)	6.32
Cc1cc2[nH]c(=O)oc2cc1S(=O)(=O)N1CCCC(N(C)C)CC1 (stereo not drawn)	0.74
O=C(Cc1cccs1)N1CC[C@H]2[C@@H]1CCC(=O)N2c1cccnc1	3.94
Cc1ncc(CN(C)C(=O)Nc2cccc(N3CCOC3=O)c2)s1	5.31
CNC(=O)[C@@H](c1ccccc1OC)N1CCC[C@H]1C(=O)NCCN(C)C	-5.12
O=S1(=O)CCN(Cc2cccnc2)[C@H]2CCN(c3ncccn3)CC[C@H]21	-11.2
CCc1ccc(CN2CCc3c(nnn3C)C2COC)cc1 (stereo not drawn)	7.28
CCOCCOc1ccccc1C(=O)N1CCCC(c2ncc[nH]2)C1 (stereo not drawn)	-14.2
Cc1ccc(OCCNc2cccc(C(=O)N3CCOCC3)c2)cc1	4.14
CCCNC(=O)CN1CCN(c2nc(CC)ns2)CC1	-3.53
COc1ccc(Cl)cc1C(=O)N1CCCC(n2nc(C)nc2C)C1 (stereo not drawn)	-4.53
Cc1nn(C)c(C)c1CN(C)c1nc(C2CCCC2)nc2c1cnn2C	27.9
CNC(=O)N1CCCCC1c1nnc2n1CCCC2 (stereo not drawn)	-6.1
CCn1cc(NC(=O)C2CCN(Cc3nc(C(C)C)no3)CC2)cn1	0.449
COc1cccc(C=CCCN2CCN(S(C)(=O)=O)CC2)c1	-1.62
COc1ncccc1CNC(=O)N1CCC(CN2CCOCC2)CC1	-39.2
O=C(Cn1ccnc1)N1CC[C@H](Oc2cccc(F)c2)[C@@H](O)CC1	-0.59
COc1cc2c(cc1OC)CN(C(=O)NC(C)c1nncn1C)CC2 (stereo not drawn)	-4.54
COc1ccc(-c2cn(CCn3c(C)cc(C)nc3=O)nn2)cn1	6.05
Cc1cnn(C2(C(=O)O)CCN(c3ccnc4cc(Cl)ccc34)CC2)c1	-6.07
Cc1c(NC(=O)c2cccc(Br)c2)c(C(=O)N(C)C)nn1C	2.35
CCN(C)CC(=O)N1CCCC(c2nnc(CN3CCOCC3)n2C)C1 (stereo not drawn)	-8.28

SMILES	cytotoxicity at 10 µM [%]
Fc1cnc(N2CCCn3c(CN4CCOCC4)nnc3C2)nc1	-138
CC(C)c1noc(CC[C@@H]2CCCN3CCCC[C@H]23)n1	-0.143
COCCc1noc(CN2CCCC2Cn2cc(C)cn2)n1 (stereo not drawn)	-3.32
CC(NC(=O)NCCCc1n[nH]c(N)c1C#N)c1cccs1 (stereo not drawn)	-6.8
CCn1cc(C(=O)NCC(C)(CC)N2CCOCC2)c2ccccc21 (stereo not drawn)	6.13
CC(=O)c1ccc(N2CCCC(CO)(Cc3ccccc3F)C2)nc1 (stereo not drawn)	8.59
CCN(C)S(=O)(=O)NCC(O)c1c(Cl)cccc1Cl (stereo not drawn)	8.17
CN(C)CCN1C[C@@H]2CN(S(=O)(=O)c3ccccc3)C[C@@H]2C1=O	-112
COc1ccccc1C1CNC(=O)c2nc(-c3cn(C)nc3C)[nH]c2C1 (stereo not drawn)	-1.07
Cc1nc(CNCC2COCc3c(-c4ccoc4)nnn3C2)cs1 (stereo not drawn)	8.22
CN(Cc1ccccc1CNC(=O)C1CNC(=O)N1)C1CCCCC1 (stereo not drawn)	5.09
COCCn1cncc1CN1CCCC(C)(c2ccccc2)C1 (stereo not drawn)	0.363
CN1CCCCCC1C(=O)NCCCn1ncc2ccccc21 (stereo not drawn)	-1.43
O=C(NCC1COC2(CCOCC2)O1)c1csc(-c2cccc(Cl)c2)n1 (stereo not drawn)	-10.7
Cc1ccc(-c2c[nH]c([C@@H]3COCCN3Cc3cccnc3)n2)cc1	0.283
O=S(=O)(C1CC1)N1CCc2ncnc(N3CCCC3)c2CC1	-98.6
CC(=O)NCC(=O)Nc1cc(C)n(-c2ccc(Cl)cc2Cl)n1	-140
Cc1occc1C(=O)N1CCc2ncnc(C3CCOC3)c2CC1 (stereo not drawn)	-85
CCCNS(=O)(=O)c1ccc(C(=O)NC(CC)c2cnn(C)c2)cc1 (stereo not drawn)	6.1
CNC(=O)NC(C)c1nc(-c2ccccc2)c[nH]1 (stereo not drawn)	0.995
